Assay results published in ChEMBL document CHEMBL4732182, “Design, synthesis and biological evaluation of 2-substituted-6-[(4-substituted-1-piperidyl)methyl]-1H-benzimidazoles as inhibitors of ebola virus infection” (Eur J Med Chem, 2021).
pEC50: −log10 of the molar value. Activity calls are given as the source filed them. The rule behind the calls is not given here.

How the values were obtained:
Ebolavirus = assay: Antiviral activity against Ebola virus infected in human HuH7 cells assessed as reduction in viral infection pretreated for 2 hrs followed by viral infection and measured after 3 days by ZsGreen fluorescence assay; assay type: functional, organism-based; conditions: Orthoebolavirus, Huh-7
[1] = Cytotoxicity against human Huh-7 cells assessed as reduction in cell viability incubated for 3 days by cell-titer glo assay; assay type: cell-based; conditions: time 3 day
Method in brief: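 Huh7 cells received compound but no virus, in parallel with the infection assay. Viability was read by CellTiter-Glo luminescence. CC50 was derived from a 4-parameter fit to semi-log concentration-response curves.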

[2] = Selectivity index, ratio of CC50 for human Huh-7 cells to EC50 for Ebola virus infected in human HuH7 cells; assay type: toxicity, cell-based; conditions: read-out: Ratio CC50/EC50
[3] = Inhibition of Ebolavirus glycoprotein transfected in human Huh-7 cells cotransfected with HIV luciferase reporter vector expressing plasmid assessed as reduction in virus entry measured after 3 days by Bright-Glo luciferase assay; assay type: cell-based; conditions: Orthoebolavirus, Huh-7, 72 h
Method in brief: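 Huh7 cells were preincubated with varying compound concentrations for 1 h at 37 C. HIV-based luciferase reporter particles pseudotyped with EBOV GP were then added. Firefly luciferase activity was measured by Bright-Glo 3 days later.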

[4] = molecular target: T1, NPC intracellular cholesterol transporter 1 (Homo sapiens) (UniProt O15118); assay: Inhibition of NPC1 in human HeLa cells assessed as increase in cholesterol accumulation in subcellular localization at 1 uM incubated for 24 hrs by filipin-staining based immunofluorescence assay; assay type: cell-based
T1 sequence (whole entry): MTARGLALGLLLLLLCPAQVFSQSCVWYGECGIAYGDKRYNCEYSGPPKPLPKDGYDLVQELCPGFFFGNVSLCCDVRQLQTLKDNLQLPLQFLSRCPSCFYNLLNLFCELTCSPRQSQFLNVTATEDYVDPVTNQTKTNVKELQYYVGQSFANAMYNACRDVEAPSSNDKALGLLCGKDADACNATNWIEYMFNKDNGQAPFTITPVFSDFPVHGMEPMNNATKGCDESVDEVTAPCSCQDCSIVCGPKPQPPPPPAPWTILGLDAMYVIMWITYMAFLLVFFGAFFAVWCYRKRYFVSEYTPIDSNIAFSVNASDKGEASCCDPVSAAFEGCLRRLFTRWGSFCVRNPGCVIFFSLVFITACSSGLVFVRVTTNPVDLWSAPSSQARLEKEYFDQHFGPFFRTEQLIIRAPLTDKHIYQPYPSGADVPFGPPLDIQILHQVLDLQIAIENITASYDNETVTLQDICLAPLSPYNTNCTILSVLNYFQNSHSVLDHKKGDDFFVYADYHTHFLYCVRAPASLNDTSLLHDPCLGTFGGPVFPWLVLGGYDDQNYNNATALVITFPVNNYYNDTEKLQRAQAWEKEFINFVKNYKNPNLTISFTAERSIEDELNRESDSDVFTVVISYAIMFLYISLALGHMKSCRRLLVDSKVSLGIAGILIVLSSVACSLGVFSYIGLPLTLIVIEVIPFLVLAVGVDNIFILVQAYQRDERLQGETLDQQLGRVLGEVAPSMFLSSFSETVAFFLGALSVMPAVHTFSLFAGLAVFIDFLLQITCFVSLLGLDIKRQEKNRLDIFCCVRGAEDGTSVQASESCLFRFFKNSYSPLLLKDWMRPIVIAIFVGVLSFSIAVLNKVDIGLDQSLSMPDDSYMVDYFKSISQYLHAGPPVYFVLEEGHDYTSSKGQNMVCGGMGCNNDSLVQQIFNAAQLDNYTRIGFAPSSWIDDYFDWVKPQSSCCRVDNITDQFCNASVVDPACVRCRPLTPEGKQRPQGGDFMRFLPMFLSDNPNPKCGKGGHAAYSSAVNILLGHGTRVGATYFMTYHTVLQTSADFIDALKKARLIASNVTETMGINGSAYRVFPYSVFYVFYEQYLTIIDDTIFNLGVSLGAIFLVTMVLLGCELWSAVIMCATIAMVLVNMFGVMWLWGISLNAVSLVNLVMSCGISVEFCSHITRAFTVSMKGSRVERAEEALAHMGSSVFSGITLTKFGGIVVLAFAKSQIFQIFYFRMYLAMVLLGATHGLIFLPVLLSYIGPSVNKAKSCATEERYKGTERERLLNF
Method in brief: (§1)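 HeLa cells were exposed to compound for 24 h; DMSO vehicle was 0.1% (v/v) final. They were then stained with 0.5 mg/mL filipin in PBS plus 10% FCS for 2 h at RT and imaged on a high-content imager.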

[5] = molecular target: T1, NPC intracellular cholesterol transporter 1 (Homo sapiens); assay: Inhibition of NPC1 in human HeLa cells assessed as increase in cholesterol accumulation in subcellular localization at 5 uM incubated for 24 hrs by filipin-staining based immunofluorescence assay; assay type: cell-based; method in brief: as §1

CCOP(=O)(Cc1ccc(COc2ccccc2OC2CCN(Cc3ccc4nc(-c5cccc(OC(F)(F)F)c5)[nH]c4c3)CC2)cc1)OCC
pEC50 (Ebolavirus): 5.53 | CC50 at 72 h [1]: 14700 nM | selectivity ratio [2]: 5

CN(C)CCOc1ccc(/C(=C(\CCCl)c2ccccc2)c2ccccc2)cc1
pEC50 (Ebolavirus): 6.42 | CC50 at 72 h [1]: 2500 nM | selectivity ratio [2]: 7

CCOP(=O)(Cc1ccc(COc2ccccc2CC2CCN(Cc3ccc4nc(-c5ccccc5)[nH]c4c3)CC2)cc1)OCC
pEC50 (Ebolavirus): 6.19 | CC50 at 72 h [1]: 13200 nM | selectivity ratio [2]: 20 | pEC50 [3]: 5.87 | inhibition [4]: Active

CCOP(=O)(Cc1cccc(COc2ccccc2CC2CCN(Cc3ccc4nc(-c5ccccc5)[nH]c4c3)CC2)c1)OCC
pEC50 (Ebolavirus): 6.03 | CC50 at 72 h [1]: 9170 nM | selectivity ratio [2]: 10 | pEC50 [3]: 5.53 | inhibition [4]: Active

CCOP(=O)(Cc1ccc(COc2ccccc2OC2CCN(Cc3ccc4nc(-c5ccc(C(F)(F)F)cc5)[nH]c4c3)CC2)cc1)OCC
pEC50 (Ebolavirus): 5.76 | CC50 at 72 h [1]: 3820 nM | selectivity ratio [2]: 2

CCOP(=O)(Cc1cccc(COc2ccccc2OC2CCN(Cc3ccc4nc(-c5ccc(OC(F)(F)F)cc5)[nH]c4c3)CC2)c1)OCC
pEC50 (Ebolavirus): 5.71 | CC50 at 72 h [1]: 4230 nM | selectivity ratio [2]: 2

CCOP(=O)(Cc1cccc(COc2ccccc2CC2CCN(Cc3ccc4nc(-c5cccc(OC(F)(F)F)c5)[nH]c4c3)CC2)c1)OCC
pEC50 (Ebolavirus): 6.06 | CC50 at 72 h [1]: 4450 nM | selectivity ratio [2]: 5

CCN(CC)CCO[C@H]1CC[C@@]2(C)C(=CC[C@@H]3[C@@H]2CC[C@]2(C)C(=O)CC[C@@H]32)C1
inhibition [5]: Active

CCOP(=O)(Cc1ccc(COc2ccccc2OC2CCN(Cc3ccc4nc(-c5ccc(OC(F)(F)F)cc5)[nH]c4c3)CC2)cc1)OCC
pEC50 (Ebolavirus): 5.92 | CC50 at 72 h [1]: 4200 nM | selectivity ratio [2]: 4

CCOP(=O)(Cc1ccc(COc2ccccc2OC2CCN(Cc3ccc4nc(-c5ccccc5)[nH]c4c3)CC2)cc1)OCC
pEC50 (Ebolavirus): 5.53 | CC50 at 72 h [1]: 14700 nM | selectivity ratio [2]: 5

CCOP(=O)(Cc1cccc(COc2ccccc2OC2CCN(Cc3ccc4nc(-c5ccccc5)[nH]c4c3)CC2)c1)OCC
pEC50 (Ebolavirus): 5.73 | CC50 at 72 h [1]: 13100 nM | selectivity ratio [2]: 7

CCOP(=O)(Cc1ccc(COc2ccccc2OC2CCN(Cc3ccc4nc(-c5cccc(C(F)(F)F)c5)[nH]c4c3)CC2)cc1)OCC
pEC50 (Ebolavirus): 4.53 | CC50 at 72 h [1]: 100000 nM | selectivity ratio [2]: 3
